Our source for the IC50 and Activity values is ChEMBL document CHEMBL2016460, “Synthesis, biological evaluation, and molecular docking studies of 2,6-dinitro-4-(trifluoromethyl)phenoxysalicylaldoxime derivatives as novel antitubulin agents” (Bioorg Med Chem, 2012).

Assay [1] relates to MCF7. Put plainly: Antiproliferative activity against human MCF7 cells after 48 hrs by MTT assay. It counts as functional, cell-based. The following applies: MCF7, 48 h. In outline: (§1)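 Cells were seeded into 96-well plates in complete medium and preincubated 24 h at 37 °C, 5% CO2. Compounds at preset concentrations were added to six wells, with colchicine and CA-4 run alongside as references, and exposed for 48 h. MTT (2.5 mg mL^-1 in PBS) was added for 4 h, followed by SDS/isobutyl alcohol/HCl extraction overnight at 37 °C. OD was read at 570 nm, with three replicate wells per concentration.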

Assay [2] is described as follows: Inhibition of bovine tubulin polymerization after 20 mins by spectrophotometry. Set-up: species or system Bos taurus. In outline: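 Tubulin was preincubated in glutamate buffer at 30 °C and then cooled to 0 °C. GTP was added, samples were moved to 0 °C cuvettes and warmed to 30 °C, and assembly was followed turbidimetrically in a recording spectrophotometer. IC50 was taken as the concentration inhibiting the extent of assembly by 50% after 20 min.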

The test system of another assay is HepG2. As to the kind of experiment: Antiproliferative activity against human HepG2 cells after 48 hrs by MTT assay. The class given is functional, cell-based. The following applies: HepG2, 48 h. In outline:
as §1

In another assay the test system is A549. Put plainly: Antiproliferative activity against human A549 cells after 48 hrs by MTT assay. It counts as functional, cell-based. The following applies: A549, 48 h. In outline: as §1
Assay [3] has as its system MCF7. Put plainly: Induction of apoptosis in human MCF7 cells assessed as early apoptotic cells at 0.05 uM incubated for 24 hrs by Annexin-V-FITC/PI staining based flow cytometry (reference value: 7.4 %). It counts as functional.
For assay [4], the system named is MCF7. Put plainly: Induction of apoptosis in human MCF7 cells assessed as late apoptotic cells at 0.25 uM incubated for 24 hrs by Annexin-V-FITC/PI staining based flow cytometry (reference value: 3.17 %). The class given is functional.
The subject of assay [5] is MCF7. As to the kind of experiment: Induction of apoptosis in human MCF7 cells assessed as late apoptotic cells at 0.01 uM incubated for 24 hrs by Annexin-V-FITC/PI staining based flow cytometry (reference value: 3.17 %). The class given is functional.
The test system of assay [6] is MCF7. As to the kind of experiment: Induction of apoptosis in human MCF7 cells assessed as early apoptotic cells at 0.01 uM incubated for 24 hrs by Annexin-V-FITC/PI staining based flow cytometry (reference value: 7.4 %). The class given is functional.
The test system of assay [7] is MCF7. Put plainly: Induction of apoptosis in human MCF7 cells assessed as late apoptotic cells incubated for 24 hrs by Annexin-V-FITC/PI staining based flow cytometry. It counts as functional, cell-based.
Assay [8] has as its system MCF7. As to the kind of experiment: Induction of apoptosis in human MCF7 cells assessed as late apoptotic cells at 0.05 uM incubated for 24 hrs by Annexin-V-FITC/PI staining based flow cytometry (reference value: 3.17 %). It counts as functional.
The test system of assay [9] is MCF7. As to the kind of experiment: Induction of apoptosis in human MCF7 cells assessed as early apoptotic cells at 0.25 uM incubated for 24 hrs by Annexin-V-FITC/PI staining based flow cytometry (reference value: 7.4 %). It counts as functional.

With `O=[N+]([O-])c1cc(C(F)(F)F)cc([N+](=O)[O-])c1Oc1ccc(Br)cc1/C=N\OCc1ccccc1`, the 50% inhibitory concentration (IC50) stood at 1150 nM with MCF7 [1], 15.4 µM in assay [2], 1180 nM with HepG2 and 2240 nM in the assay with A549.

As for `O=[N+]([O-])c1cc(C(F)(F)F)cc([N+](=O)[O-])c1Oc1ccc(Br)cc1/C=N\OCc1ccccc1F`, the IC50 in the assay with MCF7 [1] was determined as 1120 nM; in assay [2], 6.9 µM; in the assay on HepG2, 890 nM; with A549 it was 1280 nM.

Consider `O=[N+]([O-])c1cc(C(F)(F)F)cc([N+](=O)[O-])c1Oc1ccc(Cl)cc1/C=N\OCc1ccccc1F`, for which the IC50 with MCF7 [1] was 1110 nM; in [2], 7.07 µM; with HepG2, 1020 nM; in the assay with A549, 2570 nM.

In the case of `O=[N+]([O-])c1cc(C(F)(F)F)cc([N+](=O)[O-])c1Oc1ccc(Cl)cc1/C=N\OCc1ccccc1`, the IC50 was found to be 1220 nM with MCF7 [1], 30.9 µM in [2], 1790 nM with HepG2 and 3410 nM in the assay on A549.

Take `O=[N+]([O-])c1cc(C(F)(F)F)cc([N+](=O)[O-])c1Oc1ccc(Cl)cc1/C=N\OCc1ccccc1Cl`: the IC50 in the assay with MCF7 [1] came out at 3950 nM; in assay [2] it was 9.05 µM; in the assay with HepG2 it was 1510 nM; with A549, 5030 nM.

With `O=[N+]([O-])c1cc(C(F)(F)F)cc([N+](=O)[O-])c1Oc1ccccc1/C=N/OCc1ccccc1Cl`, the half-maximal inhibitory concentration (IC50) with MCF7 [1] amounted to 1100 nM; in assay [2], 6.92 µM; in the assay on HepG2, 1170 nM; with A549, 1430 nM.

Take `O=[N+]([O-])c1cc(C(F)(F)F)cc([N+](=O)[O-])c1Oc1c(Cl)cc(Cl)cc1/C=N/OCc1ccc(Cl)cc1Cl`: the half-maximal inhibitory concentration (IC50) in the assay on MCF7 [1] was 1030 nM; in assay [2] it was 6.18 µM; in the assay with HepG2, 940 nM; in the assay on A549, 1420 nM.

As to `O=[N+]([O-])c1cc(C(F)(F)F)cc([N+](=O)[O-])c1Oc1ccccc1/C=N\OCc1ccccc1`, the IC50 in the assay on MCF7 [1] is 1330 nM; in assay [2], 14 µM; in the assay on HepG2, 1330 nM; in the assay on A549, 1470 nM.

Turning to `O=[N+]([O-])c1cc(C(F)(F)F)cc([N+](=O)[O-])c1Oc1ccc(Br)cc1/C=N/OCc1ccccc1Cl`, the half-maximal inhibitory concentration (IC50) was 2840 nM with MCF7 [1], 13.2 µM in [2], 1240 nM in the assay with HepG2 and 3430 nM in the assay with A549.

In the case of `COc1cc2c(c(OC)c1OC)-c1ccc(OC)c(=O)cc1[C@@H](NC(C)=O)CC2` [COLCHICINE], the half-maximal inhibitory concentration (IC50) in the assay with MCF7 [1] came to 530 nM; in assay [2] it was 1.72 µM; in the assay with HepG2, 230 nM; in the assay with A549, 750 nM.

For the compound `COc1ccc(/C=C\c2cc(OC)c(OC)c(OC)c2)cc1O` [COMBRETASTATIN A4], the half-inhibitory concentration (IC50) worked out at 410 nM in the assay on MCF7 [1], 0.7 µM in [2], 190 nM in the assay with HepG2 and 90 nM in the assay on A549.

For `O=[N+]([O-])c1cc(C(F)(F)F)cc([N+](=O)[O-])c1Oc1ccccc1/C=N/OCc1ccc(Cl)cc1Cl`, the IC50 is 940 nM in the assay with MCF7 [1], 4.08 µM in assay [2], 1020 nM in the assay on HepG2 and 1610 nM in the assay on A549.

As to `O=[N+]([O-])c1cc(C(F)(F)F)cc([N+](=O)[O-])c1Oc1c(Br)cc(Br)cc1/C=N/OCc1ccc(Cl)cc1Cl`, the IC50 with MCF7 [1] came out at 2090 nM; in [2] it was 15.7 µM; in the assay on HepG2, 1050 nM; with A549, 6190 nM.

Turning to `O=[N+]([O-])c1cc(C(F)(F)F)cc([N+](=O)[O-])c1Oc1c(Br)cc(Br)cc1/C=N\OCc1ccccc1Cl`, the IC50 is 2320 nM in the assay on MCF7 [1], 18.1 µM in assay [2], 2450 nM in the assay on HepG2 and 4120 nM in the assay with A549.

With `O=[N+]([O-])c1cc(C(F)(F)F)cc([N+](=O)[O-])c1Oc1c(Cl)cc(Cl)cc1/C=N\OCc1ccccc1`, the IC50 turned out to be 1210 nM in the assay with MCF7 [1], 9.02 µM in [2], 1120 nM in the assay on HepG2 and 1450 nM in the assay on A549.

`O=[N+]([O-])c1cc(C(F)(F)F)cc([N+](=O)[O-])c1Oc1ccccc1/C=N\OCc1ccccc1F`: the Activity in the assay with MCF7 [3] is 27.64%; with MCF7 [4], 9.65%; in the assay with MCF7 [5] it was 4.46%; with MCF7 [6], 17.32%; in the assay on MCF7 [7] it was “Dose-dependent effect”; in the assay with MCF7 [8] it was 7.72%. Also, the Activity in the assay with MCF7 [9] was 34.51%. Besides, the IC50 in the assay on MCF7 [1] is 700 nM; in [2] it was 3.06 µM; in the assay on HepG2 it was 680 nM; with A549, 860 nM.

As for `O=[N+]([O-])c1cc(C(F)(F)F)cc([N+](=O)[O-])c1Oc1ccc(Br)cc1/C=N\OCc1ccc(Cl)cc1Cl`, the IC50 in the assay on MCF7 [1] stood at 1340 nM; in [2] it was 7.06 µM; in the assay with HepG2, 1070 nM; with A549 it was 2060 nM.

For `O=[N+]([O-])c1cc(C(F)(F)F)cc([N+](=O)[O-])c1Oc1c(Cl)cc(Cl)cc1/C=N\OCc1ccccc1F`, the IC50 in the assay on MCF7 [1] was found to be 800 nM; in [2], 3.65 µM; with HepG2, 820 nM; in the assay on A549, 1230 nM.

With `O=[N+]([O-])c1cc(C(F)(F)F)cc([N+](=O)[O-])c1Oc1ccc(Cl)cc1/C=N\OCc1ccc(Cl)cc1Cl`, the IC50 worked out at 1140 nM with MCF7 [1], 7.54 µM in [2], 1280 nM in the assay on HepG2 and 3440 nM in the assay with A549.

With `O=[N+]([O-])c1cc(C(F)(F)F)cc([N+](=O)[O-])c1Oc1c(Br)cc(Br)cc1/C=N\OCc1ccccc1F`, the IC50 with MCF7 [1] amounted to 880 nM; in assay [2] it was 4.53 µM; in the assay on HepG2, 1100 nM; in the assay on A549, 1560 nM.

Take `O=[N+]([O-])c1cc(C(F)(F)F)cc([N+](=O)[O-])c1Oc1c(Br)cc(Br)cc1/C=N\OCc1ccccc1`: the concentration for half-maximal inhibition (IC50) was 1830 nM in the assay with MCF7 [1], 18 µM in [2], 1480 nM in the assay with HepG2 and 2150 nM with A549.

`O=[N+]([O-])c1cc(C(F)(F)F)cc([N+](=O)[O-])c1Oc1c(Cl)cc(Cl)cc1/C=N/OCc1ccccc1Cl`: the half-maximal inhibitory concentration (IC50) is 1960 nM in the assay with MCF7 [1], 16.1 µM in assay [2], 1120 nM with HepG2 and 2160 nM with A549.
